Reference: ChEMBL document CHEMBL3407418, “Fragment-based drug discovery of 2-thiazolidinones as BRD4 inhibitors: 2. Structure-based optimization” (J Med Chem, 2015)
pIC50: −log10 of the molar value.

What was measured:
[1] = molecular target: T1, Bromodomain-containing protein 4 (Homo sapiens, UniProt O60885); assay: Inhibition of BRD4(1) (unknown origin) incubated for 4 hrs by (+)-JQ1 fluorescent ligand based fluorescence anisotrophy
[2] = molecular target: SWI/SNF-related matrix-associated actin-dependent regulator of chromatin subfamily A member 4 (Homo sapiens) (UniProt P51532); assay: Binding affinity to BRG1 (unknown origin) assessed as increase in protein melting temperature at 50 umol by real-time PCR system based thermal shift assay
Procedure, shortened: (§1)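 Bromodomain proteins in 10 mmol HEPES pH 7.5, 500 mmol NaCl at 75 μg/mL final; compound at 50 µmol final; SYPRO Orange probe at 1:1000. Four replicates per protein mixture. Melt curve read on a real-time PCR instrument, heating 25 °C to 99 °C at 1 °C/min under continuous fluorescence reading; binding taken as the rise in protein melting temperature.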

[3] = molecular target: Histone acetyltransferase p300 (Homo sapiens) (UniProt Q09472); assay: Binding affinity to EP300 (unknown origin) assessed as increase in protein melting temperature at 50 umol by real-time PCR system based thermal shift assay; procedure, shortened: as §1
[4] = Growth inhibition of human MM1S cells after 72 hrs by CellTiter-Glo luminescent cell viability assay; conditions: MM1.S
[5] = molecular target: T1, Bromodomain-containing protein 4
CYP2C19 = CYP2C19 (Homo sapiens, UniProt P33261); assay: Inhibition of CYP2C19 in human liver microsomes at 10 uM using mephenytoin substrate preincubated for 5 mins before NADPH addition and measured after 20 mins post NADPH addition; assay type: ADME; conditions: probe mephenytoin
Procedure, shortened: (§2)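 Human liver microsomes 0.2 mg/mL, 1 mmol NADPH, 100 mmol phosphate pH 7.4, probe cocktail (10 μM midazolam, 100 μM testosterone, 10 μM dextromethorphan, 20 μM diclofenac, 100 μM phenacetin, 100 μM mephenytoin), test compound 10 μM or PBS; organic solvent <1%. 5 min preincubation at 37 °C, NADPH-generating system start, 20 min reaction; inhibition from metabolite formation relative to PBS.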

[6] = molecular target: Bromodomain-containing protein 2 (Homo sapiens) (UniProt P25440); assay: Binding affinity to BRD2(1) (unknown origin) assessed as increase in protein melting temperature at 50 umol by real-time PCR system based thermal shift assay; procedure, shortened: as §1
CYP3A4 [7] = molecular target: T2, CYP3A4 (Homo sapiens, UniProt P08684); assay: Inhibition of CYP3A4 in human liver microsomes at 10 uM using midazolam substrate preincubated for 5 mins before NADPH addition and measured after 20 mins post NADPH addition; assay type: ADME; conditions: probe midazolam; procedure, shortened: as §2
CYP1A2 = molecular target: T3, CYP1A2 (Homo sapiens, UniProt P05177); assay: Inhibition of CYP1A2 in human liver microsomes at 10 uM using phenacetin substrate preincubated for 5 mins before NADPH addition and measured after 20 mins post NADPH addition; assay type: ADME; conditions: probe phenacetin; procedure, shortened: as §2
T3 sequence (P05177 whole entry): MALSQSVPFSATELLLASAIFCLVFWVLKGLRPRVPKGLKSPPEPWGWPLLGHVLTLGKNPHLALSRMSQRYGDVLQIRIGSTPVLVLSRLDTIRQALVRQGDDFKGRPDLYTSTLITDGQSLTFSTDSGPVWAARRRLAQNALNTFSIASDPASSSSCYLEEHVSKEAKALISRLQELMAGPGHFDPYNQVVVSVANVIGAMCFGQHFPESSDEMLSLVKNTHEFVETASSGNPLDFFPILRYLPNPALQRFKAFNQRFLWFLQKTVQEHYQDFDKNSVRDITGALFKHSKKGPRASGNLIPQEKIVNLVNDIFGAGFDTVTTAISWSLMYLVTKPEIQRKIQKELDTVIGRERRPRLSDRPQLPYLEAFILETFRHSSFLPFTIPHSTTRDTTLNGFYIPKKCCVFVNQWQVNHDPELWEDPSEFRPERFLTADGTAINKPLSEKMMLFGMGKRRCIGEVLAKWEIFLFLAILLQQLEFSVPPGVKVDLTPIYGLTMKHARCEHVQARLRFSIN

MV4-11 = assay: Growth inhibition of human MV4-11 cells after 72 hrs by CellTiter-Glo luminescent cell viability assay; conditions: MV4-11, 72 h
[8] = Stability in human liver microsomes assessed as clearance at 1 uM pre-incubated for 5 mins followed by NADPH addition and measured after 5 to 30 mins post NADPH addition by LC/MS/MS method; assay type: ADME; conditions: read-out: CLH
Procedure, shortened: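 Human liver microsomes (0.5 mg/mL) preincubated with 1 µM compound for 5 min at 37 °C in 0.1 M phosphate pH 7.4 with 1 mmol EDTA and 5 mmol MgCl2. Started with 1 mmol NADPH; sampled at 0, 5, 10 and 30 min. Quenched with equal volume of cold acetonitrile, vortexed, and centrifuged at 10,000 × g.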

CYP3A4 [9] = molecular target: T2, CYP3A4; assay: Inhibition of CYP3A4 in human liver microsomes at 10 uM preincubated for 5 mins before NADPH addition and measured after 20 mins post NADPH addition; assay type: ADME
HT-29 = assay: Growth inhibition of human HT-29 cells after 72 hrs by SRB assay; assay type: functional, cell-based; conditions: HT-29, 72 h
Procedure, shortened: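 HT-29 cells are grown in McCoy's 5A with 10% FBS at 37 °C, 5% CO2. DMSO stocks (0.01 mol/L) are diluted in normal saline just before use. Cells are treated in triplicate with gradient concentrations for 72 h at 37 °C.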

Sequence of CYP2C19 (P33261 whole entry): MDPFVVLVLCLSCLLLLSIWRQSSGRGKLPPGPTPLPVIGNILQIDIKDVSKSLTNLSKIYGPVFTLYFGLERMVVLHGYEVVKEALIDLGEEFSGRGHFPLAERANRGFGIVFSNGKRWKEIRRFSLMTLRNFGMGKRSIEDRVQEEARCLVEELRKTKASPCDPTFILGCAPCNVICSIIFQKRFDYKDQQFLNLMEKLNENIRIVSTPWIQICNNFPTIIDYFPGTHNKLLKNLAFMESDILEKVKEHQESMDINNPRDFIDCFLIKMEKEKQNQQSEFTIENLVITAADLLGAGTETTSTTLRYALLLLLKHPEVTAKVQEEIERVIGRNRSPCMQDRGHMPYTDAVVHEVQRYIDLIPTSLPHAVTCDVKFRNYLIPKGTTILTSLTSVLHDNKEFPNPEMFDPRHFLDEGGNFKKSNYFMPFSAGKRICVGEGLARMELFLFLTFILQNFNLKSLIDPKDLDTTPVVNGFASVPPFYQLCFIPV
Sequence of Histone acetyltransferase p300 (Homo sapiens) (Q09472 whole entry): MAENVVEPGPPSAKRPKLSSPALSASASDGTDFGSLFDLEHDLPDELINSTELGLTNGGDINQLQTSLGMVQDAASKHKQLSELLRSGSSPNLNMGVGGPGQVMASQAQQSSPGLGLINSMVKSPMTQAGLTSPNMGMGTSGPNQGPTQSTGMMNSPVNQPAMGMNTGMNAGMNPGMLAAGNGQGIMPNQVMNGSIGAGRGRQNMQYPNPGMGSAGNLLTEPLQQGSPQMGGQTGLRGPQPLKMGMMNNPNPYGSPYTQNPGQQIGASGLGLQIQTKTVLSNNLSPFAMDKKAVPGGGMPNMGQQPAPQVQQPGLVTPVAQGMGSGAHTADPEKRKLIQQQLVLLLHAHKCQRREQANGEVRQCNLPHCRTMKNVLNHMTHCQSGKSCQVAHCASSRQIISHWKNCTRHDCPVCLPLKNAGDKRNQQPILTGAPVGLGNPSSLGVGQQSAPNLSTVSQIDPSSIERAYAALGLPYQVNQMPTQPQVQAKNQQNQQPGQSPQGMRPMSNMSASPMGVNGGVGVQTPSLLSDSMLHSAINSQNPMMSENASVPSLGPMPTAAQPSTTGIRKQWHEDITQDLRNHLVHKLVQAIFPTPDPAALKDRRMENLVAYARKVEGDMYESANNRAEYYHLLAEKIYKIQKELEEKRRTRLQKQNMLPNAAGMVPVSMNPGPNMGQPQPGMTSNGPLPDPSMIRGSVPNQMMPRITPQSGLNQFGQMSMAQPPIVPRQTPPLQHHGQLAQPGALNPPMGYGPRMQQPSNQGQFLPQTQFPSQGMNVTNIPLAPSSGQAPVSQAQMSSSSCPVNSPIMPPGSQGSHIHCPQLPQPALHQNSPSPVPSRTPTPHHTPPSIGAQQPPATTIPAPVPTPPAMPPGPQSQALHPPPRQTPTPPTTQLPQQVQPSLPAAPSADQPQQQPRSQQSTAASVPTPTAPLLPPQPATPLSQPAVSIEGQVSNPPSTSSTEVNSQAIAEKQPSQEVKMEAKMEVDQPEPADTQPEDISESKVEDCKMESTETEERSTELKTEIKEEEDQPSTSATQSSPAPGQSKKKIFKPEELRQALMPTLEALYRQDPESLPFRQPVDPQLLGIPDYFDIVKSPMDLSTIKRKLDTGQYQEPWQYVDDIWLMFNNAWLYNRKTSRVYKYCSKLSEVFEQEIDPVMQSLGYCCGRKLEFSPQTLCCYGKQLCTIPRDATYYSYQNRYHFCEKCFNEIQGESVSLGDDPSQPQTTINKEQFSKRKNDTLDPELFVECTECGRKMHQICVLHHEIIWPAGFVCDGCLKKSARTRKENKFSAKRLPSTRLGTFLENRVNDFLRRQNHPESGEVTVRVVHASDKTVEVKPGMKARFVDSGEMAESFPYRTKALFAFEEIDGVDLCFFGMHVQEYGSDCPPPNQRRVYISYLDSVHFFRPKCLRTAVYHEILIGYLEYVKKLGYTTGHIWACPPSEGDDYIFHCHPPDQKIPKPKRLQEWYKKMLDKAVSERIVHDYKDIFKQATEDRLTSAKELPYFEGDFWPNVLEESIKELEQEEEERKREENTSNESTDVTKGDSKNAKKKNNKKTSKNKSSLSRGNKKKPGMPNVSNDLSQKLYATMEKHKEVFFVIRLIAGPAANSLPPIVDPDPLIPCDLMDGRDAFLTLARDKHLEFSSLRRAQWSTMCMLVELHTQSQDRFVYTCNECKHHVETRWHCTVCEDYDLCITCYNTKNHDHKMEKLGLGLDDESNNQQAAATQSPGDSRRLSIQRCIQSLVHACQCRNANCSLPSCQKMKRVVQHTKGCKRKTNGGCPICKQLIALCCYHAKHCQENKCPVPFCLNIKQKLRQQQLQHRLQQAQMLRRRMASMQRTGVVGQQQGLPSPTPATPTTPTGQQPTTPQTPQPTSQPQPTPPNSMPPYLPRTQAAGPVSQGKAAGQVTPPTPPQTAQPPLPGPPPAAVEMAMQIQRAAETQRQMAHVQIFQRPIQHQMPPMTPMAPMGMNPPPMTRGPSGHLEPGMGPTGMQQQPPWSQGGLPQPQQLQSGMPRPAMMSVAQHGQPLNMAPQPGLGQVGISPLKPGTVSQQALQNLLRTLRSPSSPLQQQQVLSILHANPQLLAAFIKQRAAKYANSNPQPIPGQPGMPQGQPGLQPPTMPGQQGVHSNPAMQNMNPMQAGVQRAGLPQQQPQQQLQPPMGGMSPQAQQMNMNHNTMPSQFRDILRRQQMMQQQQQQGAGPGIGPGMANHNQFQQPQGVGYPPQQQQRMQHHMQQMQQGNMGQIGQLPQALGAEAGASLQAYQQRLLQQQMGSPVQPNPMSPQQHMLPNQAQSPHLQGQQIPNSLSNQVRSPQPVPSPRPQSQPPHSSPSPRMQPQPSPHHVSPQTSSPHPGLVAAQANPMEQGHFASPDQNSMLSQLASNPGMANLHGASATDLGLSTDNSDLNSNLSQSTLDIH
Sequence of SWI/SNF-related matrix-associated actin-dependent regulator of chromatin subfamily A member 4 (Homo sapiens) (P51532 whole entry): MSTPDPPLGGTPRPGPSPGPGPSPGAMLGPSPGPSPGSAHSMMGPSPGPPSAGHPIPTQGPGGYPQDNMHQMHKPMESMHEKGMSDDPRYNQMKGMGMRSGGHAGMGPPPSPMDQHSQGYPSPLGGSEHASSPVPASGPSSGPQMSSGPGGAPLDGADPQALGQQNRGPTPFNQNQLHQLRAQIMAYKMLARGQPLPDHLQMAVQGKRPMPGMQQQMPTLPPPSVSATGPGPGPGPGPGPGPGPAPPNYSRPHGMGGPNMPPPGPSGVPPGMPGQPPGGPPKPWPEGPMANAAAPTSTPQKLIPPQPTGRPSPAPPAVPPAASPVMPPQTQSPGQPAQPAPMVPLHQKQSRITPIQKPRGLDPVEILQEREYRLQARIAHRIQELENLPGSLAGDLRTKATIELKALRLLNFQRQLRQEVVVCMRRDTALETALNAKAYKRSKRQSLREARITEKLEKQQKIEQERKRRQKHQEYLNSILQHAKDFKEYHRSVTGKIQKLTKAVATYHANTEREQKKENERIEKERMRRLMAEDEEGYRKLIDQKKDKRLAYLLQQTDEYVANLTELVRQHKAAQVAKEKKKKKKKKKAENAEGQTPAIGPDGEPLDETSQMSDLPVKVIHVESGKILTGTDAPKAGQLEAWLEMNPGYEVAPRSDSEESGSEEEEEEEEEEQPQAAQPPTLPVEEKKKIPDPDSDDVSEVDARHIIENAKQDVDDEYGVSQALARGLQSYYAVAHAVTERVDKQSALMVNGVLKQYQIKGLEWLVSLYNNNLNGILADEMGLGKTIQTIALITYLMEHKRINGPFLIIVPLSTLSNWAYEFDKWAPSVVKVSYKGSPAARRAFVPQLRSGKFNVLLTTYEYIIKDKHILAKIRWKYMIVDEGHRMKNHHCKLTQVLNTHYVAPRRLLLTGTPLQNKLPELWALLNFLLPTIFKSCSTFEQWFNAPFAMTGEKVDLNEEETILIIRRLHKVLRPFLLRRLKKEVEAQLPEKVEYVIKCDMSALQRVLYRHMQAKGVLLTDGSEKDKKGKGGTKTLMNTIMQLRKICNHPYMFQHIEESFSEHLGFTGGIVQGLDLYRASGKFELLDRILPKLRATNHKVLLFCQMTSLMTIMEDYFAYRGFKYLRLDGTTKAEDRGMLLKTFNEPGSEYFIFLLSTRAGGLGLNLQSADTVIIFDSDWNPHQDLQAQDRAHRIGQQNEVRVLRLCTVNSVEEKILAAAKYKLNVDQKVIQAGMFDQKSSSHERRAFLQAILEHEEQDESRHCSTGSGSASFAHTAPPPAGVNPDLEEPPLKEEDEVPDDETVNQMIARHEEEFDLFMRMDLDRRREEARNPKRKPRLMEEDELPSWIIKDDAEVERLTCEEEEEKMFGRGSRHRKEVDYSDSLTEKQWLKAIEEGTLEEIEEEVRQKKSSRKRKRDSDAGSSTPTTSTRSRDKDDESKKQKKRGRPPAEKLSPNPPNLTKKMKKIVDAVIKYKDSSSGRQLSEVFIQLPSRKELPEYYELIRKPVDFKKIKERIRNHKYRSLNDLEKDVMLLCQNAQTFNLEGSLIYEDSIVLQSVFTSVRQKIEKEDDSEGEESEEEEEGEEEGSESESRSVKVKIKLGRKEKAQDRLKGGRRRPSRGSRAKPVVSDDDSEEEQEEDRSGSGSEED
T2 sequence (P08684 whole entry): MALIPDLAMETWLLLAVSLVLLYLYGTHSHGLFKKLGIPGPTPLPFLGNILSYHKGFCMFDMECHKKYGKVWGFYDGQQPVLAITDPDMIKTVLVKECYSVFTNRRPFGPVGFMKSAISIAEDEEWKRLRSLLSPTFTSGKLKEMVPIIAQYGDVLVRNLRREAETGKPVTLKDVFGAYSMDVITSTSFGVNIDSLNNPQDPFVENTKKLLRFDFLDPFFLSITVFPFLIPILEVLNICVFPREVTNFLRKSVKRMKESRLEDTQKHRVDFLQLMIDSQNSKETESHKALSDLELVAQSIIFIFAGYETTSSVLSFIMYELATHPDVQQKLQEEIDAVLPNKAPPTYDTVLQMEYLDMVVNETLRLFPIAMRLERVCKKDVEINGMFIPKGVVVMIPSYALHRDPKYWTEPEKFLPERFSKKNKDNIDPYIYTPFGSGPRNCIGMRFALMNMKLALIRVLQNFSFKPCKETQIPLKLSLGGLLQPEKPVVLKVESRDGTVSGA

## Cc1ccc(-c2csc(=O)[nH]2)cc1S(=O)(=O)NC1CCCC1
[1]
  pIC50: 6.66
[2]
  ΔTm: 0.69 °C
[3]
  ΔTm: -0.17 °C
[4]
  pIC50: 5.72
[5]
  ΔTm: 6.3 °C
CYP2C19
  inhibition at 20 min, 10 µM: 45%
[6]
  ΔTm: 3.47 °C
CYP3A4 [7]
  inhibition at 20 min, 10 µM: 62%
CYP1A2
  inhibition at 20 min, 10 µM: 52%
MV4-11
  pIC50: 6.34
[8]
  microsomal CLint at 1 µM: 128 µL/min/mg
CYP3A4 [9]
  inhibition at 20 min, 10 µM: 68%
HT-29
  pIC50: 5.40

## COc1ccc(-c2csc(=O)[nH]2)cc1S(=O)(=O)NC1CCCC1
[1]
  pIC50: 6.12
[2]
  ΔTm: 0.41 °C
[3]
  ΔTm: 0.49 °C
[4]
  pIC50: 5.62
[5]
  ΔTm: 5.19 °C
CYP2C19
  inhibition at 20 min, 10 µM: 26%
[6]
  ΔTm: 2.82 °C
CYP3A4 [7]
  inhibition at 20 min, 10 µM: 20%
CYP1A2
  inhibition at 20 min, 10 µM: 3%
MV4-11
  pIC50: 6.26
[8]
  microsomal CLint at 1 µM: 56 µL/min/mg
CYP3A4 [9]
  inhibition at 20 min, 10 µM: 30%
HT-29
  pIC50: 5.41

## Cc1c(Br)cc(-c2csc(=O)[nH]2)cc1S(=O)(=O)NC1CCCC1
[1]
  pIC50: 7.22
[2]
  ΔTm: 0.94 °C
[3]
  ΔTm: -1.01 °C
[4]
  pIC50: 6.00
[5]
  ΔTm: 9.22 °C
CYP2C19
  inhibition at 20 min, 10 µM: 28%
[6]
  ΔTm: 5.92 °C
CYP3A4 [7]
  inhibition at 20 min, 10 µM: 42%
CYP1A2
  inhibition at 20 min, 10 µM: 47%
MV4-11
  pIC50: 6.85
[8]
  microsomal CLint at 1 µM: 84 µL/min/mg
CYP3A4 [9]
  inhibition at 20 min, 10 µM: 53%
HT-29
  pIC50: 5.26

## Cc1c(N)cc(-c2csc(=O)[nH]2)cc1S(=O)(=O)NC1CCCC1
[1]
  pIC50: 6.85
[2]
  ΔTm: 0.57 °C
[3]
  ΔTm: 0.19 °C
[4]
  pIC50: 6.24
[5]
  ΔTm: 7.25 °C
CYP2C19
  inhibition at 20 min, 10 µM: 3%
[6]
  ΔTm: 5.04 °C
CYP3A4 [7]
  inhibition at 20 min, 10 µM: 42%
CYP1A2
  inhibition at 20 min, 10 µM: 17%
MV4-11
  pIC50: 6.74
[8]
  microsomal CLint at 1 µM: 66 µL/min/mg
CYP3A4 [9]
  inhibition at 20 min, 10 µM: 46%
HT-29
  pIC50: 6.07

## Nc1ccc(-c2csc(=O)[nH]2)cc1S(=O)(=O)NC1CCCC1
[1]
  pIC50: 6.92
[2]
  ΔTm: 0.39 °C
[3]
  ΔTm: -0.08 °C
[4]
  pIC50: 6.10
[5]
  ΔTm: 7.76 °C
CYP2C19
  inhibition at 20 min, 10 µM: 57%
[6]
  ΔTm: 4.06 °C
CYP3A4 [7]
  inhibition at 20 min, 10 µM: 70%
CYP1A2
  inhibition at 20 min, 10 µM: 22%
MV4-11
  pIC50: 6.54
[8]
  microsomal CLint at 1 µM: 20 µL/min/mg
CYP3A4 [9]
  inhibition at 20 min, 10 µM: 82%
HT-29
  pIC50: 5.48

## O=C(Nc1cc(-c2csc(=O)[nH]2)cc(S(=O)(=O)NC2CCCC2)c1)C1CC1
[1]
  pIC50: 7.22
[2]
  ΔTm: 1.03 °C
[3]
  ΔTm: -0.54 °C
[4]
  pIC50: 5.98
[5]
  ΔTm: 8.48 °C
CYP2C19
  inhibition at 20 min, 10 µM: 32%
[6]
  ΔTm: 5.63 °C
CYP3A4 [7]
  inhibition at 20 min, 10 µM: 14%
CYP1A2
  inhibition at 20 min, 10 µM: 29%
MV4-11
  pIC50: 6.64
[8]
  microsomal CLint at 1 µM: 74 µL/min/mg
CYP3A4 [9]
  inhibition at 20 min, 10 µM: 21%
HT-29
  pIC50: 5.24
